In article PMC4091685 (Cancer chemotherapy and pharmacology, 2014):
Read-outs that look alike come from different tables or passages of the source.

Assays:
[1] = rat, in vivo
[2] = MTD following a single i.v. injection in rats; conditions: Sprague Dawley, rat, in vivo, iv
[3] = beagle, dog, in vivo
in vivo = conditions: rat
Sprague-Dawley rats [4] = conditions: rat, in vivo, iv
[5] = tested on: AML patient cells (bulk, CD34+, CD34+CD38−, CD34+CD38+); assay: Apoptosis; type: cell-based; conditions: Homo sapiens, 24 h
In short: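 Fresh peripheral blood came from AML patients with blasts of 95% or higher. Mononuclear cells were isolated on Ficoll-Hypaque and cultured in RPMI 1640 with 10% heat-inactivated FCS, 2mM glutamine and penicillin/streptomycin, on murine MS-5 stromal cells. Cells were stained for CD45, CD34, CD38 and annexin V Cy5, with leukemic cells gated as CD45+. Flow cytometry gave % annexin V+ cells, and EC50 was derived across test compound concentrations. Representative of two patients' samples.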

[6] = tested on: MV4–11 human AML cell line; assay: In vitro cytotoxic activity, Alamar Blue viability assay; type: cell-based
[7] = 7-day repeat dose i.v. rat toxicology comparison study; conditions: both, Sprague-Dawley, rat, in vivo, iv
Sprague-Dawley rats [8] = assay: as above; conditions: MRx102 3.0 mg/kg/day or triptolide 0.3 mg/kg/day i.v.
[9] = tested on: AML patient cells (bulk, CD34+, CD34+CD38−, CD34+CD38+); assay: Viable cell count in AML patients' samples, flow cytometry; type: cell-based; conditions: Homo sapiens, 24 h
In short: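 AML patient peripheral blood (blasts 95% or higher) was Ficoll-Hypaque purified and cultured in RPMI 1640 with 10% heat-inactivated FCS, 2mM glutamine and penicillin/streptomycin, cocultured with murine MS-5 stromal cells. Leukemic cells were gated CD45+ and subdivided by CD34/CD38. Viable counts came from CountBright beads on annexin V/7-AAD-negative events by flow cytometry. EC50 was derived across test compound concentrations. Representative of two patients' samples.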

[10] = female, Sprague Dawley, iv, 0.05 mg/kg/day
[11] = female, Sprague Dawley, iv, 0.15 mg/kg/day
[12] = female, Sprague-Dawley, iv, 3 mg/kg/day
[13] = male, Sprague Dawley, iv, 0.05 mg/kg/day
[14] = male, Sprague Dawley, iv, 0.15 mg/kg/day
[15] = male, Sprague Dawley, iv, 0.3 mg/kg/day
[16] = male, Sprague Dawley, iv, 0.5 mg/kg/day
[17] = male, Sprague Dawley, iv, 1.5 mg/kg/day
[18] = male, Sprague Dawley, iv, 3 mg/kg/day
[19] = male, Sprague-Dawley, iv, 1.5 mg/kg/day
[20] = male, Sprague-Dawley, iv, 3 mg/kg/day
[21] = female, Sprague Dawley, iv, 0.3 mg/kg/day

CC(C)[C@]12O[C@H]1[C@@H]1O[C@]13[C@]1(O[C@H]1C[C@H]1C4=C(CC[C@@]13C)C(=O)OC4)[C@@H]2O [Triptolide]
T1/2,e of triptolide after MRx102 injection relative to after triptolide ([1]; Sprague-Dawley): over 7 fold
T1/2,e range ([1]; Sprague-Dawley): 51 to 222 min
AUC0-inf Median ([1]; both, Sprague Dawley, iv): 29.69 ng·h/mL
Cmax Median ([1]; both, Sprague Dawley, iv): 23.8 ng/mL
Cmax range ([1]; both, Sprague Dawley, iv): 7.83 to 41.1 ng/mL
T1/2,e Median ([1]; both, Sprague Dawley, iv): 96 min
T1/2,e range ([1]; both, Sprague Dawley, iv): 51 to 786 min
AUC0-inf [1, 10]: 8.14 ng·h/mL
Cl [1, 10]: 6.1 L/h
Cmax [1, 10]: 11.0 ng/mL
Vz [1, 10]: 2.2 L
AUC0-inf [1, 11]: 36.82 ng·h/mL
Cl [1, 11]: 4.1 L/h
Cmax [1, 11]: 48.6 ng/mL
Vz [1, 11]: 1.3 L
Cmax range ([1]; female, Sprague-Dawley, iv, 3 mg/kg): 11.8 to 41.1 ng/mL
Cmax [1, 12]: 41.1 ng/mL
Tmax [1, 12]: 60 min
T1/2,e [1, 13]: 10.2 min
Vz [1, 13]: 0.2 L
AUC0-inf [1, 14]: 37.95 ng·h/mL
C0 [1, 14]: 130 ng/mL
Cl [1, 14]: 4.0 L/h
Cmax [1, 14]: 49.7 ng/mL
T1/2,e [1, 14]: 12.6 min
Vz [1, 14]: 1.2 L
AUC0-inf [1, 15]: 75.92 ng·h/mL
C0 [1, 15]: 273 ng/mL
Cl [1, 15]: 4.0 L/h
T1/2,e [1, 15]: 14.4 min
AUC0-inf [1, 16]: 15.97 ng·h/mL
T1/2,e [1, 16]: 51 min
AUC0-inf [1, 17]: 164.8 ng·h/mL
Cmax [1, 17]: 9.17 ng/mL
T1/2,e [1, 17]: 786 min
Tmax [1, 17]: 30 min
AUC0-inf [1, 18]: 66.12 ng·h/mL
Cmax [1, 18]: 16.0 ng/mL
T1/2,e [1, 18]: 222 min
AUC0-inf [1, 19]: 12.66 ng·h/mL
Cmax [1, 19]: 7.83 ng/mL
T1/2,e [1, 19]: 66 min
Cmax range ([1]; male, Sprague-Dawley, iv, 3 mg/kg): 7.83 to 32.5 ng/mL
AUC0-inf [1, 20]: 269.69 ng·h/mL
Cmax [1, 20]: 17.7 ng/mL
T1/2,e [1, 20]: 84 min
accumulation index [1]: less than unity
MTD ([2]; female): 0.317 mg/kg
MTD ([2]; male): 0.63 mg/kg
AUC0–24hr Median ([3]; iv): 34.83 ng·h/mL
AUC0–24hr Range ([3]; iv): 1.50 to 212.0 ng·h/mL
Cmax Median ([3]; iv): 3.44 ng/mL
Cmax range ([3]; iv): 2.0 to 49.0 ng/mL
Cmax range ([3]; female): 2.0 to 21.1 ng/mL
Cmax range ([3]; male): 2.22 to 49.0 ng/mL
AUC0–24hr ([3]; male, iv, 0.1 mg/kg/day): 25.53 ng·h/mL
Cmax ([3]; male, iv, 0.1 mg/kg/day): 2.22 ng/mL
Tmax ([3]; male, iv, 0.1 mg/kg/day): 120 min
clearance (in vivo; Sprague-Dawley, Cl range): 15.5 to 102 mL/min
Vd (in vivo; Sprague-Dawley, Vz range): 0.2 to 2.2 L
AUC0-inf (in vivo; both, Sprague Dawley, iv, AUC0-inf Median): 51.4 ng·h/mL
Cmax (in vivo; both, Sprague Dawley, iv, Cmax Median): 59 ng/mL
Cmax (in vivo; both, Sprague Dawley, iv, Cmax Range): 11 to 189 ng/mL
half-life (in vivo; both, Sprague Dawley, iv, T1/2,e Median): 13.2 min
half-life (in vivo; both, Sprague Dawley, iv, T1/2,e Range): 9 to 23.4 min
Tmax (in vivo; [10]): 15 min
AUC0-inf (in vivo; female, Sprague Dawley, iv, 0.05 mg/kg/day, AUC0-inf): 12.5 ng·h/mL
clearance (in vivo; female, Sprague Dawley, iv, 0.05 mg/kg/day, Cl): 66.7 mL/min
Cmax (in vivo; female, Sprague Dawley, iv, 0.05 mg/kg/day, Cmax): 15.4 ng/mL
half-life (in vivo; female, Sprague Dawley, iv, 0.05 mg/kg/day, T1/2,e): 15 min
Vd (in vivo; female, Sprague Dawley, iv, 0.05 mg/kg/day, Vz): 1.4 L
Tmax (in vivo; [11]): 15 min
AUC0-inf (in vivo; female, Sprague Dawley, iv, 0.15 mg/kg/day, AUC0-inf): 72.1 ng·h/mL
clearance (in vivo; female, Sprague Dawley, iv, 0.15 mg/kg/day, Cl): 35 mL/min
Cmax (in vivo; female, Sprague Dawley, iv, 0.15 mg/kg/day, Cmax): 74.6 ng/mL
half-life (in vivo; female, Sprague Dawley, iv, 0.15 mg/kg/day, T1/2,e): 19.8 min
Vd (in vivo; female, Sprague Dawley, iv, 0.15 mg/kg/day, Vz): 1 L
Tmax (in vivo; [21]): 15 min
AUC0-inf (in vivo; female, Sprague Dawley, iv, 0.3 mg/kg/day, AUC0-inf): 162 ng·h/mL
C0 (in vivo; [21]): 436 ng/mL
clearance (in vivo; female, Sprague Dawley, iv, 0.3 mg/kg/day, Cl): 31.7 mL/min
Cmax (in vivo; female, Sprague Dawley, iv, 0.3 mg/kg/day, Cmax): 189 ng/mL
half-life (in vivo; female, Sprague Dawley, iv, 0.3 mg/kg/day, T1/2,e): 23.4 min
Vd (in vivo; female, Sprague Dawley, iv, 0.3 mg/kg/day, Vz): 1 L
Cmax (in vivo; female, Sprague-Dawley, iv, 0.3 mg/kg, Cmax range): 11 to 189 ng/mL
Tmax (in vivo; [13]): 15 min
half-life (in vivo; male, Sprague Dawley, iv, 0.05 mg/kg/day, T1/2,e): 9 min
Tmax (in vivo; [14]): 15 min
C0 (in vivo; [14]): 234 ng/mL
clearance (in vivo; male, Sprague Dawley, iv, 0.15 mg/kg/day, Cl): 48.3 mL/min
Cmax (in vivo; male, Sprague Dawley, iv, 0.15 mg/kg/day, Cmax): 59 ng/mL
half-life (in vivo; male, Sprague Dawley, iv, 0.15 mg/kg/day, T1/2,e): 11.4 min
Vd (in vivo; male, Sprague Dawley, iv, 0.15 mg/kg/day, Vz): 0.8 L
Tmax (in vivo; [15]): 15 min
AUC0-inf (in vivo; male, Sprague Dawley, iv, 0.3 mg/kg/day, AUC0-inf): 101 ng·h/mL
C0 (in vivo; [15]): 383 ng/mL
clearance (in vivo; male, Sprague Dawley, iv, 0.3 mg/kg/day, Cl): 50 mL/min
Cmax (in vivo; male, Sprague Dawley, iv, 0.3 mg/kg/day, Cmax): 130 ng/mL
half-life (in vivo; male, Sprague Dawley, iv, 0.3 mg/kg/day, T1/2,e): 10.8 min
Vd (in vivo; male, Sprague Dawley, iv, 0.3 mg/kg/day, Vz): 0.8 L
Cmax (in vivo; male, Sprague-Dawley, iv, 0.3 mg/kg, Cmax range): 18.2 to 130 ng/mL
histopathology, females (Sprague-Dawley rats [4]): no microscopic effect
histopathology, males (Sprague-Dawley rats [4]): intraluminal cellular debris in the epididymis
reticulocytes (Sprague-Dawley rats [4]): decreased reticulocytes
EC50 ([5]; read-out: EC50 - Annexin V +, 24 h, + MS-5, Bulk): 2.34 nM
EC50 ([5]; read-out: EC50 - Annexin V +, 24 h, + MS-5, CD34+): 2.35 nM
EC50 ([5]; read-out: EC50 - Annexin V +, 24 h, + MS-5, CD34+38+): 2.3 nM
EC50 ([5]; read-out: EC50 - Annexin V +, 24 h, + MS-5, CD34+38−): 2.37 nM
EC50 ([5]; read-out: EC50 - Annexin V +, 24 h, Alone, Bulk): 2.13 nM
EC50 ([5]; read-out: EC50 - Annexin V +, 24 h, Alone, CD34+): 2.13 nM
EC50 ([5]; read-out: EC50 - Annexin V +, 24 h, Alone, CD34+38+): 2.09 nM
EC50 ([5]; read-out: EC50 - Annexin V +, 24 h, Alone, CD34+38−): 2.14 nM
IC50 ([6]; MV4-11, 24 h): 24.1 nM
IC50 ([6]; MV4-11, 48 h): 7.29 nM
IC50 ([6]; MV4-11, 72 h): 5.6 nM
NOAEL at 7 days [7]: 0.05 to 0.15 mg/kg
survival of high-dose females (Sprague-Dawley rats [8]): euthanized prior to Day 7
EC50 ([9]; read-out: EC50 -Cell Count, 24 h, + MS-5, Bulk): 2.33 nM
EC50 ([9]; read-out: EC50 -Cell Count, 24 h, + MS-5, CD34+): 2.38 nM
EC50 ([9]; read-out: EC50 -Cell Count, 24 h, + MS-5, CD34+38+): 2.62 nM
EC50 ([9]; read-out: EC50 -Cell Count, 24 h, + MS-5, CD34+38−): 2.3 nM
EC50 ([9]; read-out: EC50 -Cell Count, 24 h, Alone, Bulk): 2.19 nM
EC50 ([9]; read-out: EC50 -Cell Count, 24 h, Alone, CD34+): 2.15 nM
EC50 ([9]; read-out: EC50 -Cell Count, 24 h, Alone, CD34+38+): 2.13 nM
EC50 ([9]; read-out: EC50 -Cell Count, 24 h, Alone, CD34+38−): 2.13 nM
